Experimental data from ChEMBL document CHEMBL2203029, “Discovery and Structural Modification of 1-Phenyl-3-(1-phenylethyl)urea Derivatives as Inhibitors of Complement” (ACS Med Chem Lett, 2012).
≈ marks a conversion by molar mass, not a printed value. Calls of active or inactive are those of the source. The calls are words filed in the database; no cut-off is given here.

What was measured:
[1] = (§1) Inhibition of complement system in human fetal serum assessed as inhibition of hemolysis incubated for 1 hr by spectrophotometric analysis
Homo sapiens [2] = organism: Homo sapiens; experiment: Inhibition of complement system in human fetal serum assessed as inhibition of hemolysis at 100 ug/mL incubated for 1 hr by spectrophotometric analysis
Homo sapiens [3] = organism: Homo sapiens; experiment: as §1
Homo sapiens [4] = organism: Homo sapiens; experiment: Inhibition of complement system in human fetal serum assessed as inhibition of hemolysis at 10 ug/mL incubated for 1 hr by spectrophotometric analysis
[5] = Inhibition of lectin pathway in human serum assessed as inhibition of C9 deposition at 10 ug/mL incubated for 1 hr by ELISA; type: cell-free
Homo sapiens [6] = organism: Homo sapiens; experiment: Inhibition of alternative complement system in human serum assessed as inhibition of C9 deposition at 10 ug/mL incubated for 1 hr by ELISA; type: cell-free
Homo sapiens [7] = organism: Homo sapiens; experiment: Inhibition of classical complement system in human serum assessed as inhibition of C9 deposition at 10 ug/mL incubated for 1 hr by ELISA; type: cell-free
[8] = Inhibition of lectin pathway in human serum assessed as inhibition of C9 deposition incubated for 1 hr by ELISA; type: cell-free
Summary of the method: (§2)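 Normal human serum was added to coated plates and incubated with a range of inhibitor concentrations. The coating set the pathway: IgM for the classical pathway, mannan for the lectin pathway, and zymosan for the alternative pathway. C3, C4 and C9 deposition were then measured on the plates.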

[9] = Inhibition of alternative complement system in human serum assessed as inhibition of C9 deposition incubated for 1 hr by ELISA; type: cell-free; summary of the method: as §2
[10] = Inhibition of classical complement system in human serum assessed as inhibition of C9 deposition incubated for 1 hr by ELISA; type: cell-free; summary of the method: as §2
[11] = Inhibition of lectin pathway in human serum assessed as inhibition of C4 activation incubated for 1 hr by ELISA; type: cell-free; summary of the method: as §2
Homo sapiens [12] = organism: Homo sapiens; experiment: Inhibition of alternative complement system in human serum assessed as inhibition of C4 activation incubated for 1 hr by ELISA; type: cell-free; summary of the method: as §2
[13] = Inhibition of lectin pathway in human serum assessed as inhibition of C3 activation incubated for 1 hr by ELISA; type: cell-free; summary of the method: as §2
Homo sapiens [14] = organism: Homo sapiens; experiment: Inhibition of classical complement system in human serum assessed as inhibition of C4 activation incubated for 1 hr by ELISA; type: cell-free; summary of the method: as §2
Homo sapiens [15] = organism: Homo sapiens; experiment: Inhibition of alternative complement system in human serum assessed as inhibition of C3 activation incubated for 1 hr by ELISA; type: cell-free; summary of the method: as §2
Homo sapiens [16] = organism: Homo sapiens; experiment: Inhibition of classical complement system in human serum assessed as inhibition of C3 activation incubated for 1 hr by ELISA; type: cell-free; summary of the method: as §2

| SMILES | IC50 [1] [nM] | other results |
| --- | --- | --- |
| CCCCOc1cc(NC(=O)N2CCCC2c2ccccc2)ccc1OC (configuration not stated) | 105 | – |
| C=C(C)COc1cc(NC(=O)N[C@@H](C)c2ccccc2)ccc1OC | 7900 | – |
| COc1ccc(NC(=O)N(CCCO)[C@@H](C)c2ccccc2)cc1OCCCC(C)C | 223 | – |
| COc1ccc(NC(=O)N[C@@H](C)c2cccc(O)c2)cc1OCCCC(C)C | 77 | – |
| COc1ccc(NC(=O)N[C@@H](C)c2ccccc2)cc1O | – | inhibition (Homo sapiens [2]): 35.3% |
| N=C(N)c1cc2ccc(OC(=O)c3cccs3)cc2s1 | 10 | – |
| CCCCCOc1ccc(OC)cc1NC(=O)N[C@@H](C)c1ccccc1 | – | inhibition (Homo sapiens [3]): inactive |
| COc1ccc(NC(=O)N(CC(O)CO)[C@@H](C)c2ccccc2)cc1OCCCC(C)C (some centres not stated) | 368 | – |
| CCCCOc1cc(NC(=O)NCC(C)c2ccccc2)ccc1OC (configuration not stated) | – | inhibition (Homo sapiens [3]): inactive |
| COc1ccc(NC(=O)N[C@@H](C)c2ccc(C(F)(F)F)cc2)cc1OCCCC(C)C | – | inhibition (Homo sapiens [4]): inactive |
| COc1ccc(N(CCCO)C(=O)N[C@@H](C)c2ccccc2)cc1OCCCC(C)C | 1580 | – |
| CCC#CCOc1cc(NC(=O)N[C@@H](C)c2ccccc2)ccc1OC | 244 | – |
| COc1ccc(NC(=O)N[C@@H](C)c2ccccc2)cc1OCCC(C)C | 630 | – |
| CCCCCOc1cccc(NC(=O)N[C@@H](C)c2ccccc2)c1 | 3200 | – |
| COc1ccc(NC(=O)N[C@@H](C)c2ccccc2)cc1OC | 50000 | – |
| C[C@H](NC(=O)Nc1ccc(Cl)cc1)c1ccccc1 | – | inhibition (Homo sapiens [2]): inactive |
| COc1ccc(NC(=O)N[C@H](C)c2ccccc2)cc1OC | – | inhibition (Homo sapiens [2]): 16.9% |
| COc1ccc(NC(=O)N[C@@H](C)c2ccccc2)cc1OCCN1CCCC1 | – | inhibition (Homo sapiens [2]): inactive |
| C[C@H](NC(=O)Nc1cccnc1)c1ccccc1 | – | inhibition (Homo sapiens [2]): inactive |
| CCCCCOc1cc(NC(=O)N[C@@H](C)c2ccccc2)cc(OC)c1 | 270 | – |
| C#CCOc1cc(NC(=O)N[C@@H](C)c2ccccc2)ccc1OC | 8300 | – |
| C=CCOc1cc(NC(=O)N[C@@H](C)c2ccccc2)ccc1OC | 1750 | – |
| CCCCOc1cc(NC(=O)NC(CC)c2ccccc2)ccc1OC (configuration not stated) | 420 | – |
| CCCCCOc1ccccc1NC(=O)N[C@@H](C)c1ccccc1 | – | inhibition (Homo sapiens [3]): inactive |
| COc1ccc(NC(=O)N[C@@H](C)c2ccc(C)cc2)cc1OCCCC(C)C | 327 | – |

| SMILES | IC50 [1] [nM] | other results |
| --- | --- | --- |
| COc1ccc(NC(=O)N[C@@H](C)c2ccccc2)cc1OCC1CCCCC1 | 468 | – |
| CCCCOc1cc(NC(=O)N[C@@H](C)c2ccccc2)ccc1OC | 33 | – |
| CCCCCCCOc1cc(NC(=O)N[C@@H](C)c2ccccc2)ccc1OC | 780 | – |
| CC#CCOc1cc(NC(=O)N[C@@H](C)c2ccccc2)ccc1OC | 1590 | – |
| COc1ccc(NC(=O)NCc2cccc(-c3ccccc3)c2)cc1OC | – | inhibition (Homo sapiens [2]): inactive |
| COc1ccc(NC(=O)N[C@@H](C)c2ccccc2)cc1OCC1CCCN(C)C1 (some centres not stated) | 3200 | – |
| CCCCCOc1cc(OC)ccc1NC(=O)N[C@@H](C)c1ccccc1 | – | inhibition (Homo sapiens [3]): inactive |
| COc1ccc(NC(=O)N[C@@H](C)c2ccccc2)cc1OCc1ccccc1 | – | inhibition (Homo sapiens [2]): 32.7% |
| COc1ccc(NC(=O)N[C@@H](C)c2ccccc2)cc1OCCN1CCCCC1 | 35500 | – |
| COc1ccc(NC(=O)N[C@@H](C)c2ccccc2)cc1 | – | inhibition (Homo sapiens [2]): inactive |
| COc1ccc(NC(=O)N[C@@H](C)c2ccc(F)cc2)cc1OCCCC(C)C | 402 | – |
| COc1ccc(NC(=O)N[C@@H](C)c2ccccc2[N+](=O)[O-])cc1OCCCC(C)C | 368 | – |
| COc1ccc(NC(=O)N(C)Cc2ccccc2)cc1OC | – | inhibition (Homo sapiens [2]): 43.8% |
| COc1ccc(NC(=O)N[C@@H](C)c2cccc(Br)c2)cc1OCCCC(C)C | 1320 | – |
| COc1ccc(NC(=O)N(CCO)[C@@H](C)c2ccccc2)cc1OCCCC(C)C | 323 | – |
| COc1ccc(N(C)C(=O)N[C@@H](C)c2ccccc2)cc1OCCCC(C)C | 540 | – |
| COc1ccc(N(C)C(=O)N(C)[C@@H](C)c2ccccc2)cc1OCCCC(C)C | – | inhibition (Homo sapiens [2]): inactive |
| CCCOc1cc(NC(=O)N[C@@H](C)c2ccccc2)ccc1OC | 353 | – |
| CCCCCCCCCCCCOc1cc(NC(=O)N[C@@H](C)c2ccccc2)ccc1OC | – | inhibition (Homo sapiens [2]): inactive |
| COc1ccc(NC(=O)N[C@@H](C)c2ccc(C(=O)O)cc2)cc1OCCCC(C)C | 761 | – |
| COc1ccc(NC(=O)NCc2cccc3ccccc23)cc1OC | – | inhibition (Homo sapiens [2]): inactive |
| COc1ccc(NC(=O)N[C@@H](C)c2ccccc2)cc1OC(C)C | 10600 | – |
| COc1ccc(NC(=O)N[C@@H](C)c2ccc([N+](=O)[O-])cc2)cc1OCCCC(C)C | 1690 | – |
| COc1cc(NC(=O)N[C@@H](C)c2ccccc2)ccc1OCCNC(=O)OC(C)(C)C | – | inhibition (Homo sapiens [2]): inactive |
| C=CCOc1ccc(NC(=O)N[C@@H](C)c2ccccc2)cc1OC | – | inhibition (Homo sapiens [2]): inactive |

| SMILES | IC50 [1] [nM] | other results |
| --- | --- | --- |
| CCOC(=O)COc1ccc(NC(=O)N[C@@H](C)c2ccccc2)cc1OC | – | inhibition (Homo sapiens [2]): inactive |
| COCCOc1cc(NC(=O)N[C@@H](C)c2ccccc2)ccc1OC | 2000 | – |
| COC(=O)c1ccc([C@H](C)NC(=O)Nc2ccc(OC)c(OCCCC(C)C)c2)cc1 | 535 | – |
| COc1ccc(NC(=O)N[C@@H](C)c2ccc(O)cc2)cc1OCCCC(C)C | 139 | – |
| CCCCOc1cc(NC(=O)NC2CCc3ccccc32)ccc1OC (configuration not stated) | – | inhibition (Homo sapiens [3]): inactive |
| COc1ccc(NC(=O)N(C)[C@@H](C)c2ccccc2)cc1OCCCC(C)C | 19 | – |
| COc1ccc(NC(=O)N[C@@H](C)c2ccc(C#N)cc2)cc1OCCCC(C)C | 1260 | – |
| COc1cc(NC(=O)N[C@@H](C)c2ccccc2)ccc1OCc1ccccc1 | – | inhibition (Homo sapiens [2]): inactive |
| CCCCCCCCCCOc1cc(NC(=O)N[C@@H](C)c2ccccc2)ccc1OC | – | inhibition (Homo sapiens [2]): inactive |
| CCOC(=O)COc1cc(NC(=O)N[C@@H](C)c2ccccc2)ccc1OC | 6200 | – |
| CCCCOc1cc(NC(=O)NCCC(C)c2ccccc2)ccc1OC (configuration not stated) | – | inhibition (Homo sapiens [3]): inactive |
| COc1ccc(NC(=O)N[C@@H](C)c2ccc(Br)cc2)cc1OCCCC(C)C | 3390 | – |
| COc1ccc(NC(=O)N(CCCN)[C@@H](C)c2ccccc2)cc1OCCCC(C)C | 7160 | – |
| CCCCCCOc1cc(NC(=O)N[C@@H](C)c2ccccc2)ccc1OC | 17 | – |
| COc1ccc(NC(=O)N[C@@H](C)c2ccccc2)cc1OCCCC(C)C | 13 | inhibition [5]: 90%; inhibition (Homo sapiens [6]): 90%; inhibition (Homo sapiens [7]): 90%; IC50 [8]: 4.46 µg/mL (≈ 12 µM); IC50 [9]: 3.59 µg/mL (≈ 9.69 µM); IC50 [10]: 3.68 µg/mL (≈ 9.93 µM); inhibition [11]: inactive; inhibition (Homo sapiens [12]): inactive; inhibition [13]: inactive; inhibition (Homo sapiens [14]): inactive; inhibition (Homo sapiens [15]): inactive; inhibition (Homo sapiens [16]): inactive |
| COc1ccc(NC(=O)N[C@@H](C)c2ccccc2)cc1OCC(C)C | 870 | – |
| CCCCCCCCOc1cc(NC(=O)N[C@@H](C)c2ccccc2)ccc1OC | 1290 | – |
| CCCCOc1cc(NC(=O)N2CCCCC2c2ccccc2)ccc1OC (configuration not stated) | – | inhibition (Homo sapiens [3]): inactive |
| CCCCCOc1cc(NC(=O)N[C@@H](C)c2ccccc2)ccc1OC | 19 | – |
| CCOc1ccc(NC(=O)N[C@@H](C)c2ccccc2)cc1OC | – | inhibition (Homo sapiens [2]): inactive |
| COc1cccc(NC(=O)N[C@@H](C)c2ccccc2)c1 | – | inhibition (Homo sapiens [2]): inactive |
| C[C@H](NC(=O)Nc1ccccc1)c1ccccc1 | – | inhibition (Homo sapiens [2]): inactive |
| CCOc1cc(NC(=O)N[C@@H](C)c2ccccc2)ccc1OC | 2860 | – |
| CCCCCOc1cc(OC)c(NC(=O)N[C@@H](C)c2ccccc2)c(OC)c1 | – | inhibition (Homo sapiens [3]): inactive |
| COc1cc(NC(=O)N[C@@H](C)c2ccccc2)ccc1O | – | inhibition (Homo sapiens [2]): 14.6% |
